High-throughput results as filed in PubChem.
Cneo AK release: Cryptococcus neoformans cell lysis inducers, primary screen, AK release luminescence, single concentration; C. neoformans lysis, adenylate kinase release luminescence, 4 h; normalised: neutral wells 0, clomiphene wells 100; 0.2% of 360,000 active; AID 651654, 2012; lysis activity, % at 15 µM;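 active = mean lysis activity across replicates of at least 80%, whatever share of replicates individually reach that level; inactive = mean lysis activity below 80%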
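Material – Cryptococcus neoformans yeast cells · Quantity – 5 × 10^6 yeast cells/mL · Buffer or medium – YPD medium · Compound – single dose · Timing – 4 h static compound exposure, 37 °C, read 1 h post-reagent · Signal – adenylate kinase release luminescence · Read-out basis – lysis from increased AK signal · Benchmarks – Clomiphene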
PGC1a acetyl inh: inhibitors of PGC1a acetylation signal, primary screen, cell-based, U2OS, AlphaScreen, inhibitor mode; 0.17% of 350,000 active; AlphaScreen anti-acetyl-lysine; with virally co-expressed GCN5 acetyltransferase; AID 651687, 2012; inhibition, % at 15.6 µM;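 active = every replicate shows inhibition of at least 40%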
rRNA inh HTS: reduced GFP signal of wild-type E. coli, primary screen, bacterial rRNA inhibitor project, GFP/RFP fluorescence, OD600, single point. E. coli WT GFP vs humanized-ribosome RFP mutants, 24 h; stronger effect = lower value; DMSO median 0, no signal -100. GFP signal change (wild-type ribosome), % (test concentration not listed). 1.6% of 350,000 active;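 active = significant combined selectivity score with lowered wild-type GFP, culture density cut under 30%, mutant RFP and density less affected; inactive = any of these conditions unmet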
SIRT5 block: SIRT5 desuccinylase inhibitors, primary screen, biochemical, fluorescence imaging, single point, set 5; Purified SirT5, succinyl-peptide AMC, trypsin-coupled fluorescence; 1.1% of 330,000 active; inhibition, % at 15 µM; in the data active = inhibition above about 15%
Target sequence (Q9NXA8 whole entry, looked up): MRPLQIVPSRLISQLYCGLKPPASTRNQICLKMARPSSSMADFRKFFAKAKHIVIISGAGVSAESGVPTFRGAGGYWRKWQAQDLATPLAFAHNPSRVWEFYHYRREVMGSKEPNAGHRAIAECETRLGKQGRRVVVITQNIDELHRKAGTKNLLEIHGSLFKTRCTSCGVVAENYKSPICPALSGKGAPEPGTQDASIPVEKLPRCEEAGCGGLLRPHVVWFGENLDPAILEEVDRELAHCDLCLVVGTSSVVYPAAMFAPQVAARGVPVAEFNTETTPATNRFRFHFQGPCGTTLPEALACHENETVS
Statin myotox sup: suppressors of statin myotoxicity in C2C12 myotubes, primary screen, cell-based, single point, plate reader; 0.78% of 330,000 active; C2C12 myotubes + simvastatin, ATP luminescence, 48 h; scaled: DMSO 0, geranylgeraniol control 100; rescue of ATP level, % at 7.49 µM;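 active = mean ATP rescue above about 67%, or every replicate alone reaching that limit, limit read from the data, passing the limit was not always enough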;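 also: myotubes were challenged with 10 µM simvastatin during compound exposure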
S100A4 MyoIIA: inhibitors of S100A4-myosin IIA peptide binding, primary screen, biochemical, fluorescence polarization, TAMRA-MyoIIA peptide; inhibition, % at 10.7 µM; 0.14% of 360,000 active; AID 652163, 2013;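 active = mean inhibition of at least 70% across replicates, with every replicate also reaching that level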
Target sequence (P26447 whole entry, looked up): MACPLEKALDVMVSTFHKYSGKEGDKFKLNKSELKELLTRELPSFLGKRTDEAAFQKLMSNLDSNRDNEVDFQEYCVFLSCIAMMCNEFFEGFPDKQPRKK
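Test system: S100A4 monomer protein. Medium: HEPES buffer with Ca2+, pH 7.2. Reagent: fluorescent myosin IIA peptide, 5 nM. Compound dosing: single-point compound testing. Timing: 5 min between mix addition and reading. Benchmarks: DMSO neutral and TFP positive wells.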
Hits are given with their value; i = inactive; nt = no result shown. Hits are enriched below; roughly 3% of the tested compounds scored in any of these assays.

SMILES	Cneo AK release	PGC1a acetyl inh	rRNA inh HTS	SIRT5 block	Statin myotox sup	S100A4 MyoIIA
COCC(=O)N(C)C[C@@H]1Oc2cc(C#CC(C)(C)O)ccc2S(=O)(=O)N([C@@H](C)CO)C[C@@H]1C	i	i	i	i	i	i
COc1ccc(CN(C)C[C@@H]2OCCCC[C@H](C)Oc3ccc(N(C)C)cc3C(=O)N([C@H](C)CO)C[C@@H]2C)cc1	94.1	i	i	i	i	i
Nc1cc(N2CCCC2)c(Cl)cc1[N+](=O)[O-]	nt	i	i	i	nt	i
CN(C)c1ccc2c(c1)[C@H]1C[C@@H](CC(=O)NCC3CC3)O[C@@H](CO)[C@H]1O2	i	i	i	i	i	i
C[C@@H]1CCCCO[C@H](CN(C)C(=O)Nc2ccc(F)cc2)[C@@H](C)CN([C@H](C)CO)C(=O)c2cc(NC(=O)Nc3ccc(F)cc3)ccc2O1	i	i	i	27	nt	i
COc1ccc(CC(=O)O/N=C(\N)c2ccc(OC)cc2)cc1	i	i	-18.9	i	nt	i
C#CC[N+](CC)(CC)CC#Cc1ccccc1	i	i	i	i	i	i
Cc1noc(C)c1NC(=O)Nc1cccc2c1O[C@H](CN(C)Cc1ccccc1)[C@@H](C)CN([C@H](C)CO)C2=O	i	nt	i	i	i	i
O=C(Nc1cccc(Cl)c1)c1nc[nH]c1C(=O)NCCCNC(=O)c1[nH]cnc1C(=O)Nc1cccc(Cl)c1	i	i	i	i	106	i
CC(NC(=O)c1ccc(N)cc1)c1ccccc1 (centres undefined)	i	i	i	i	i	i
C[C@@H]1CCCCO[C@H](CN(C)S(=O)(=O)c2cccs2)[C@@H](C)CN([C@@H](C)CO)C(=O)c2cc(NS(=O)(=O)c3cccs3)ccc2O1	nt	i	i	nt	nt	103
CC[N+](CC)(CC#Cc1ccccc1)CC#Cc1ccccc1	nt	nt	-45	i	nt	i
Nc1nc(CSc2nnnn2-c2ccccc2)nc(N2CCCc3ccccc32)n1	i	i	nt	nt	115	nt
Cc1nc(N/N=C/c2ccc(O)cc2O)cc(N2CCOCC2)n1	i	i	-37	i	i	i
O=C(CC(=O)Nc1nc(C23CC4CC(CC(C4)C2)C3)cs1)NCCO	i	i	i	i	i	i
O=[N+]([O-])c1ccccc1/C=C\C=N\N1CCN(c2ccccc2)CC1	i	nt	i	i	i	i
O=C(Nc1nccs1)[C@H]1[C@H](CO)[C@H]2Cn3c(cccc3=O)[C@H]2N1C(=O)C1CCC1	i	nt	i	16	i	i
Cc1cc(Cl)ccc1C(=O)C1CCCN(C(=O)c2cc(C(C)C)no2)C1 (centres undefined)	i	nt	-36.8	i	i	i
CCOc1ccc(/C(O)=C2/C(=O)C(=O)N(c3ncccn3)C2c2ccc(Cl)cc2)cc1 (centres undefined)	i	i	-31.6	i	nt	i
NS(=O)(=O)c1ccc(CCNC(=O)/C=C/c2ccc([N+](=O)[O-])cc2)cc1	nt	i	-18	i	nt	i
CC(C)Oc1ccc(CCc2n[nH]c(=S)n2-c2ccccc2)cc1	i	i	-21	i	i	i
COc1ccc(CC(=O)NCc2ccccc2)cc1OC	i	i	i	i	i	i
C[C@H]1CN([C@@H](C)CO)C(=O)c2cccc(NS(=O)(=O)c3cn(C)cn3)c2O[C@@H]1CN(C)Cc1ccc(C(F)(F)F)cc1	i	i	i	i	i	i
O=C(NCCc1csc(-c2cccnc2)n1)c1ccccc1Br	i	i	i	15.5	nt	i
O=C(C[C@@H]1C[C@@H]2c3cc(NS(=O)(=O)c4ccc(F)cc4)ccc3O[C@@H]2[C@H](CO)O1)NCC1CC1	i	i	i	nt	i	nt
O=C1NC(=O)/C(=C\c2ccc(Br)o2)S1	i	nt	i	i	i	i
C[C@H](CO)N1C[C@H](C)[C@@H](CN(C)C(=O)C2CCCCC2)OCCCC[C@H](C)Oc2ccc(NC(=O)Nc3ccc4c(c3)OCO4)cc2C1=O	i	i	i	16	nt	i
O=C(CSc1nc2c(cnn2-c2ccccc2)c(=O)[nH]1)N1CCOCC1	i	i	nt	nt	142	nt
CN1[C@@H]2c3cccc(=O)n3C[C@@H]2[C@@H](CO)[C@@H]1C(=O)NCC1CCCCC1	i	i	i	i	i	i
